High-throughput results as filed in PubChem BioAssay.
Runt-CBFb FRET = Runt domain-CBFb interaction inhibition; hit rate 0.46% among 220,000; inhibition, % at 20 µM; Q01196+Q13951; Cerulean-Runt/Venus-CBFb FRET ratio 530/480, 1 h;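 active means inhibition over about 50% at 20 µM in the single-dose screen, limit read from the data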;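 further: 0% = DMSO wells and 100% = excess unlabeled CBFb competitor control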
Target sequence (Q01196 whole entry, looked up, the tested form may be a part): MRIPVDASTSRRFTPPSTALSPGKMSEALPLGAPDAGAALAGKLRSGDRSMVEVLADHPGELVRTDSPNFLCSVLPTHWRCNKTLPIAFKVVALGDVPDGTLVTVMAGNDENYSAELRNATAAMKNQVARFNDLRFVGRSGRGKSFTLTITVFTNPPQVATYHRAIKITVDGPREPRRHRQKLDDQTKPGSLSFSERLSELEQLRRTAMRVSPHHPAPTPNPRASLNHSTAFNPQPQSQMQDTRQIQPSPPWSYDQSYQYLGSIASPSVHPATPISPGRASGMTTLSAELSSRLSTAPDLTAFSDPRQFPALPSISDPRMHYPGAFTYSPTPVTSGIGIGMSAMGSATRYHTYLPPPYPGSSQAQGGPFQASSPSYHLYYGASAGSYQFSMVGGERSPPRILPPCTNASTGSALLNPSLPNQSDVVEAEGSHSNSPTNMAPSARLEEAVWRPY
Target sequence (Q13951 whole entry, looked up, the tested form may be a part): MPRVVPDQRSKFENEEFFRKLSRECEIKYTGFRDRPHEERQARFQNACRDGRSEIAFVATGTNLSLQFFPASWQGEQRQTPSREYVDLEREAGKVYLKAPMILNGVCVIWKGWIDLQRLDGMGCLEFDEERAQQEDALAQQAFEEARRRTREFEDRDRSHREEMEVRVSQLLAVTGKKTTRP
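System: Cerulean-labeled Runt domain protein | Quantity: 100 nM of each labeled protein | Schedule: 1 h compound exposure, room temperature | Detection: Fluorescence energy transfer, 422 nm excitation, 530/480 nm emission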
HMGR II inh = E. faecalis class II HMG-CoA reductase inhibition | purified E. faecalis HMGR, NADPH absorbance 340 nm kinetic | inhibition, % at 10 µM | hit rate 0.41% among 190,000 | AID 1066;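 active means inhibition above a set limit, the median over all tested compounds plus 3 SD, cut at about 9.5% in these data; inconclusive means no clear call, values can overlap the other calls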;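 further: enzyme runs in reverse so mevalonate oxidation gives rising NADPH absorbance; 0% = complete reaction with DMSO and 100% = background rate lacking mevalonate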
PHOSPHO1 block = inhibitors of human PHOSPHO1 phosphatase; AID 1565; Q8TCT1; recombinant PHOSPHO1, absorbance phosphatase assay; hit rate 1.1% among 290,000; inhibition, % at 13.3 µM; in the data active means inhibition above about 60%
Runt-SMMHC FRET = Runt domain-CBFb-SMMHC interaction inhibition; Q01196+Q13951; Cerulean-Runt/Venus-CBFb-SMMHC FRET ratio 530/480, 1 h; inhibition, % at 20 µM; hit rate 0.74% among 220,000; AID 1434;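 active means mean inhibition across duplicate retests at 20 µM reaching about 50%, limit read from the data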;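 further: 0% = DMSO wells and 100% = wells with excess untagged CBFb-SMMHC; inhibitors lower the FRET ratio by blocking Runt binding to CBFb-SMMHC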
RanGTP-Imp inh = inhibitors of RanGTP-importin-beta interaction, primary screen, biochemical, FRET, CFP-Ran, YFP-importin-beta, homogeneous. cell-free CFP-Ran/YFP-importin-beta FRET ratio. inhibition, % (no concentration beside the values). hit rate 1.1% among 300,000. AID 2216;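 active means more than half of the replicate wells show a fall in the fluorescence ratio signal beyond about 16%, limit read from the data, passing the limit was not always enough; inconclusive means exactly half of the replicate wells pass the set limit; inactive means fewer than half of replicates pass the limit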;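 further: 0% = DMSO wells and 100% = Ran loaded with GDP instead of GTP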
Wee1 degr inh = inhibitors of human Wee1 degradation; P30291; HeLa Luc-Wee1K328M stability, luciferase luminescence; 100% = proteasome inhibitor MG132 effect; reporter increase, % at 5 µM; hit rate 1.2% among 220,000; AID 1321;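 active means activation above the mean of all tested compounds plus 3 SD, set per screening run, cut at about 8.8% in these data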;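 further: cells exposed to compound for 20 h before luminescence read; 0% = DMSO alone and 100% = MG132 at 30 µM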
Starred values were filed as active, the others as inactive. Sampled rows, rich in hits. Any-hit rate of the full collection: about 3.4%.

`COc1cccc(NC(=O)CC(=O)c2ccccc2)c1` gave RanGTP-Imp inh -8.
Screening COc1cc(/C=N/NC(=O)COc2c(C)cc([N+](=O)[O-])cc2C)ccc1OC(=O)c1ccccc1 returned Runt-CBFb FRET -4, HMGR II inh 11*, PHOSPHO1 block 33, Runt-SMMHC FRET -6, RanGTP-Imp inh -5 and Wee1 degr inh -1.
`CCN1CCc2nc(NC(=O)c3ccc(S(=O)(=O)N(C)C)cc3)sc2C1` gave Runt-CBFb FRET 2, HMGR II inh 1, PHOSPHO1 block 20, Runt-SMMHC FRET 3, RanGTP-Imp inh -2 and Wee1 degr inh 1.
Cc1noc(C)c1COc1ccc(CC(=O)NCc2ccccc2)cc1 was read as Runt-CBFb FRET 0, HMGR II inh -10, PHOSPHO1 block -6, Runt-SMMHC FRET 4, RanGTP-Imp inh 3 and Wee1 degr inh 9.3*.
For CCN(CC)S(=O)(=O)c1cccc(-c2nnc(SCC(=O)c3ccc(Cl)s3)n2C)c1 the results were Runt-CBFb FRET 1, HMGR II inh -2, PHOSPHO1 block 64*, Runt-SMMHC FRET -2, RanGTP-Imp inh 8 and Wee1 degr inh 0.
`CCCN(CC(=O)Nc1ccc(Cl)cc1Cl)C(=O)/C=C/c1ccco1` gave Runt-CBFb FRET -2, HMGR II inh 0, PHOSPHO1 block -11, Runt-SMMHC FRET -1, RanGTP-Imp inh -3 and Wee1 degr inh 2.
Cc1ccc(C(=O)ONc2ccc(N=O)cc2)cc1 was read as Runt-CBFb FRET 0, HMGR II inh -3, PHOSPHO1 block -11, Runt-SMMHC FRET 1, RanGTP-Imp inh 2 and Wee1 degr inh -1.
COc1ccc(CNC(=O)CCCNS(=O)(=O)c2cccc3nonc23)cc1 was read as Runt-CBFb FRET -1, HMGR II inh 4, PHOSPHO1 block 41, Runt-SMMHC FRET 0, RanGTP-Imp inh 63* and Wee1 degr inh -1.
`CCOc1ccc(N2CC(C(=O)Nc3ccc(OC)c(S(=O)(=O)N4CCCCC4)c3)CC2=O)cc1` (stereo unspecified) gave Runt-CBFb FRET -2, HMGR II inh -7, PHOSPHO1 block 8, Runt-SMMHC FRET -3, RanGTP-Imp inh 6 and Wee1 degr inh 7.
For Cn1c(N)c(S(=O)(=O)N2CCN(c3ccccc3Cl)CC2)c(=O)n(C)c1=O the results were PHOSPHO1 block 48 and RanGTP-Imp inh 26*.
`Cc1c(C(=O)N(Cc2cccc(Br)c2)C2CCS(=O)(=O)C2)oc2ccc(F)cc12` (stereo unspecified) gave PHOSPHO1 block 49 and RanGTP-Imp inh 3.
`CCN1CCc2c(sc(NC(=O)Nc3ccc(Cl)c(Cl)c3)c2C(N)=O)C1` gave Runt-CBFb FRET 4, HMGR II inh 1, PHOSPHO1 block 7, Runt-SMMHC FRET 77* and Wee1 degr inh -2.
Screening CC(=O)NNC(=O)CCn1c2c(c3ccccc31)CCCC2 returned Runt-CBFb FRET -3, PHOSPHO1 block 28, Runt-SMMHC FRET -5, RanGTP-Imp inh -5 and Wee1 degr inh 0.
Screening O=c1c2sc(-c3ccccc3)cc2nc2n1CCCCC2 returned Runt-CBFb FRET 1, PHOSPHO1 block -10, Runt-SMMHC FRET -3, RanGTP-Imp inh 5 and Wee1 degr inh 9.9*.
For CC(C)C(=O)NC(=S)Nc1ccccc1N1CCN(C(=O)c2ccccc2)CC1 the results were Runt-CBFb FRET 0, HMGR II inh -3, PHOSPHO1 block 29, Runt-SMMHC FRET 0, RanGTP-Imp inh -5 and Wee1 degr inh 10*.
Screening O=C(c1ccc(NS(=O)(=O)/C=C/c2ccccc2)cc1)N1CCCCC1 returned RanGTP-Imp inh -1.
Screening COC(=O)C1=C(C)N(c2ccc(OC)c(OC)c2)C(=O)/C1=C\c1ccco1 returned Runt-CBFb FRET -1, HMGR II inh 1, PHOSPHO1 block -120, Runt-SMMHC FRET -2, RanGTP-Imp inh -4 and Wee1 degr inh 8.9*.
CCn1cnc2cc(NCc3ccc(OC)cc3)ccc21 was read as Runt-CBFb FRET 21, HMGR II inh -9, PHOSPHO1 block -4, Runt-SMMHC FRET 8, RanGTP-Imp inh 10 and Wee1 degr inh 1.
